Tests used:
[1] = test system: Mus musculus; experiment: Average survival time includes only those mice that died prior to day 60(daily dosage 40 mg/kg)
[2] = test system: L1210; experiment: Compound was tested for inhibition of L1210 cells growth in culture.; type: functional, cell-based; conditions: Mus musculus
How it was run: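 L1210 cells seeded at 2000/well; test agents added 24 h later at various concentrations (at least five per agent). Growth read colorimetrically after adding phenazine methosulfate, with 2-3 h incubation at 37 °C and reading at 492 nm. IC50 is the concentration giving 50% growth inhibition.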

[3] = test system: Mus musculus; experiment: Average change in body weight from onset to termination of therapy(daily dosage 40 mg/kg); type: functional
[4] = species on record: Mus musculus; experiment: Long time survivors(out of 5) are the number of mice that survived for > 60 days relative to the total number of treated mice; type: functional
[5] = test system: Mus musculus; experiment: T/C(100) represents the ratio of the survival time of treated to control animals x 100(daily dosage 40 mg/kg); type: functional
[6] = target: T1, Ribonucleoside-diphosphate reductase subunit M2 (Homo sapiens, UniProt P31350); experiment: Inhibitory activity against CDP reductase.
T1 sequence (P31350 whole entry): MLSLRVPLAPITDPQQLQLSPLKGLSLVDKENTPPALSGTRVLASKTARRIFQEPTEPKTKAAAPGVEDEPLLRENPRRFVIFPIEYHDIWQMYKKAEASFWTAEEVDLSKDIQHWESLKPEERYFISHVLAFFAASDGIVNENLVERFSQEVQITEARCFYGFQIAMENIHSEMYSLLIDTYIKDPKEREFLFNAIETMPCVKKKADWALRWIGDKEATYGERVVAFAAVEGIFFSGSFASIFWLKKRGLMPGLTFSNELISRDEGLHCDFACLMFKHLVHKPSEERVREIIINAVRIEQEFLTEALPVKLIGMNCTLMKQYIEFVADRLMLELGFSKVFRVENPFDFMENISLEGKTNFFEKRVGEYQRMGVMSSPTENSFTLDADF
How it was run: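 Ribonucleoside diphosphate reductase prepared as non-heme iron and effector-binding subunits. IC50 is 50% inhibition, the mean of two separate determinations.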

[7] = test system: Mus musculus; experiment: Average survival time includes only those mice that died prior to day 60(daily dosage 80 mg/kg)
[8] = test system: Mus musculus; experiment: T/C(100) represents the ratio of the survival time of treated to control animals x 100(daily dosage 80 mg/kg); type: functional
[9] = test system: Mus musculus; experiment: Average survival time includes only those mice that died prior to day 60(daily dosage 40 mg/kg); type: functional
[10] = test system: Mus musculus; experiment: T/C(100) represents the ratio of the survival time of treated to control animals x 100(daily dosage 60 mg/kg); type: functional
[11] = test system: Mus musculus; experiment: Average survival time includes only those mice that died prior to day 80(daily dosage 40 mg/kg); type: functional
[12] = test system: Mus musculus; experiment: Average survival time includes only those mice that died prior to day 60(daily dosage 60 mg/kg)
[13] = dose 80 mg/kg, in the assay text read “daily dosage 80 mg/kg” for “daily dosage 40 mg/kg”
[14] = dose 60 mg/kg, in the assay text read “daily dosage 60 mg/kg” for “daily dosage 40 mg/kg”

With CCCCNc1ccc(/C=N/N=C(/N)S)nc1 the Average survival [1] was 9.2 days, the IC50 [2] was 7.8 µM and the Weight ([3]; dose 40 mg/kg) was -4%. It also gave a Survivors [4] of 0, a T/C [5] of 115 and an IC50 [6] of 2500 nM.

C=CCNc1cccnc1/C=N/N=C(/N)S was tested, and the IC50 [2] was > 10 µM, the Weight [3, 13] was -2.6% and the Average survival [7] was 10.1 days. It also gave a Survivors [4] of 0, a T/C [8] of 126 and an IC50 [6] of 1700 nM.

In the case of CNc1ccc(/C=N/N=C(/N)S)nc1, the IC50 [2] is reported as 2.4 µM, the Weight [3, 14] is reported as -4.4% and the Survivors [4] is reported as 0. The Average survival [9] was 17.8 days, the T/C [10] was 223 and the IC50 [6] was 1300 nM.

N/C(S)=N/N=C/c1ncc(N)cc1N gave an IC50 [2] of 1.1 µM, a Weight [3, 14] of -17.1% and a Survivors [4] of 2. The Average survival [9] was 10.8 days, the T/C [10] was 135 and the IC50 [6] was 9000 nM.

Molecule C=CCNc1ccc(/C=N/N=C(/N)S)nc1 has an IC50 [2] of 4.4 µM, a Survivors [4] of 0 and an Average survival [9] of 17.2 days. For the same molecule, the T/C [10] was 215 and the IC50 [6] was 1400 nM.

NCc1ccc(/C=N/N=C(/N)S)nc1 gave an IC50 [2] of 2.1 µM, a Weight [3, 13] of -2.4% and a Survivors [4] of 1. It also gave a T/C [8] of 168, an IC50 [6] of 2500 nM and an Average survival [11] of 13.4 days.

In the case of N/C(S)=N/N=C/c1cc(CN2CCOCC2)c(N)cn1, the Average survival [1] is reported as 10 days, the IC50 [2] is reported as > 10 µM and the Weight ([3]; dose 40 mg/kg) is reported as -3.5%. It also gave a Survivors [4] of 0, a T/C [5] of 125 and an IC50 [6] of 11000 nM.

CCNc1ccc(/C=N/N=C(/N)S)nc1 gave an IC50 [2] of 3.4 µM, a Weight [3, 13] of -3.4% and an Average survival [7] of 16.3 days. The Survivors [4] was 0, the T/C [8] was 204 and the IC50 [6] was 1000 nM.

In the case of CNc1cccnc1/C=N/N=C(/N)S, the Average survival [1] is reported as 11.8 days, the IC50 [2] is reported as 1.5 µM and the Weight ([3]; dose 40 mg/kg) is reported as -2.9%. The Survivors [4] was 0, the T/C [5] was 148 and the IC50 [6] was 1000 nM.

With CCCNc1ccc(/C=N/N=C(/N)S)nc1 the IC50 [2] was 5.1 µM, the Weight [3, 14] was -5.2% and the Survivors [4] was 0. It also gave an Average survival [12] of 11.7 days, a T/C [10] of 146 and an IC50 [6] of 1400 nM.
